Source: ChEMBL document CHEMBL1131104, “Bicyclic acylguanidine Na+/H+ antiporter inhibitors” (J Med Chem, 1998)

Legend:
[1] = species: Homo sapiens; test: Concentration to achieve half-maximal inhibition of acid-induced swelling in human platelets using platelet swelling assay; format: functional
Summary of the method: (§1)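 Human platelet-rich plasma from citrated venous blood (centrifuged 1000 rpm, 20 min, RT; pH adjusted to 7.4; used within 4–5 h). Final 2 × 10^8 platelets/mL in pH 6.6 buffer: 120 mM Na propionate, 20 mM K propionate, 20 mM HEPES, 10 mM glucose, 5 mM KCl, 1 mM MgCl2, 1 mM CaCl2, 0.86% DMSO. Swelling followed as absorbance drop at 680 nm over 4 min.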

[2] = molecular target: Sodium/hydrogen exchanger (Oryctolagus cuniculus, UniProt P23791+P50482+P26432); test: Sodium/hydrogen exchanger antiport activity was measured using [22]Na+ uptake inhibition assay in acidified rabbit erythrocytes; format: cell-based
Summary of the method: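 Acidified rabbit erythrocytes; 22Na+ uptake measured in incubation buffer containing 10 mM Na+. Na+/H+-dependent uptake taken as the EIPA-sensitive portion of 22Na+ uptake.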

[3] = species: Homo sapiens; test: Concentration to achieve half-maximal inhibition of acid-induced swelling in human platelets using platelet swelling assay(PSA).; format: functional; summary of the method: as §1

Row | SMILES | IC50 [1] [nM] | IC50 [2] [nM] | IC50 [3] [nM]
1 | Cc1cc2c(cc1C(=O)N=C(N)N)S(=O)(=O)CCC21OCCO1 | 1180 | 130 | –
2 | CC1(C)CC(C)(C)S(=O)(=O)c2cc(C(=O)N=C(N)N)ccc21 | 2080 | 360 | –
3 | Cc1cc2c(cc1C(=O)N=C(N)N)S(=O)(=O)C(C)(C)C2=O | 354 | 93 | –
4 | CO/N=C1\CS(=O)(=O)c2cc(C(=O)N=C(N)N)c(C)cc21 | 521 | 45 | –
5 | Cc1cc2c(cc1C(=O)N=C(N)N)S(=O)(=O)C(C)(C)CO2 | 843 | 36 | –
6 | Cc1cc2c(cc1C(=O)N=C(N)N)S(=O)(=O)C/C2=N\O | 197 | 16 | –
7 | Cc1cc2c(cc1C(=O)N=C(N)N)S(=O)(=O)CC21OCCO1 | 485 | 60 | –
8 | N=C(N)NC(=O)c1ccc2c(c1)S(=O)(=O)CC2 | > 100000 | 790 | –
9 | COC1CS(=O)(=O)c2cc(C(=O)N=C(N)N)ccc21 (stereo not drawn) | > 100000 | 700 | –
10 | Cc1cc2c(cc1C(=O)N=C(N)N)S(=O)(=O)CC2(O)Cc1ccccc1 (stereo not drawn) | 157 | 43 | –
11 | COC1c2cc(C)c(C(=O)N=C(N)N)cc2S(=O)(=O)C1(C)C (stereo not drawn) | 138 | 27 | –
12 | CC1=C(N)c2cc(C)c(C(=O)N=C(N)N)cc2S1(=O)=O | 2320 | 56 | –
13 | COC1(C)CS(=O)(=O)c2cc(C(=O)N=C(N)N)c(C)cc21 (stereo not drawn) | 321 | 40 | –
14 | Cc1cc2c(cc1C(=O)N=C(N)N)S(=O)(=O)C(C)(C)C2(C)O (stereo not drawn) | 102 | 17 | –
15 | C=C1c2cc(C)c(C(=O)N=C(N)N)cc2S(=O)(=O)C1(C)C | 114 | 13 | –
16 | CCC1(O)CS(=O)(=O)c2cc(C(=O)N=C(N)N)c(C)cc21 (stereo not drawn) | 77 | 34 | –
17 | N=C(N)NC(=O)c1ccc2c(c1)S(=O)(=O)CC2O (stereo not drawn) | > 100000 | 1500 | –
18 | CC(C)=C1CS(=O)(=O)c2cc(C(=O)N=C(N)N)c(C)cc21 | 5030 | 54 | –
19 | CC1(C)CCS(=O)(=O)c2cc(C(=O)N=C(N)N)ccc21 | – | 2200 | –
20 | CC(C)c1ccc(C(=O)N=C(N)N)cc1S(C)(=O)=O [CARIPORIDE] | 117 | – | –
21 | Cc1cc(-n2cccc2)c(S(C)(=O)=O)cc1C(=O)N=C(N)N [ENIPORIDE] | 32 | – | –

Continued, values first:

Row | IC50 [1] [nM] | IC50 [2] [nM] | IC50 [3] [nM] | SMILES
22 | 3670 | 96 | – | Cc1cc2c(cc1C(=O)N=C(N)N)S(=O)(=O)CCC2=O
23 | 115 | 30 | – | Cc1cc2c(cc1C(=O)N=C(N)N)S(=O)(=O)CC2(C)O (stereo not drawn)
24 | – | 29 | 1370 | C=C1CCS(=O)(=O)c2cc(C(=O)N=C(N)N)c(C)cc21
25 | 78 | 24 | – | CCC1CS(=O)(=O)c2cc(C(=O)N=C(N)N)c(C)cc21 (stereo not drawn)
26 | 77 | 21 | – | Cc1cc2c(cc1C(=O)N=C(N)N)S(=O)(=O)CC2C(C)C (stereo not drawn)
27 | 587 | 60 | – | Cc1cc2c(cc1C(=O)N=C(N)N)S(=O)(=O)CC2
28 | 692 | 116 | – | Cc1cc2c(cc1C(=O)N=C(N)N)S(=O)(=O)CC2N (stereo not drawn)
29 | 655 | 45 | – | Cc1cc2c(cc1C(=O)N=C(N)N)S(=O)(=O)CCC2C (stereo not drawn)
30 | 306 | 14 | – | Cc1cc2c(cc1C(=O)N=C(N)N)S(=O)(=O)C(C)(C)C2C (stereo not drawn)
31 | 182 | 44 | – | Cc1cc2c(cc1C(=O)N=C(N)N)S(=O)(=O)CC2C (stereo not drawn)
32 | 258 | 28 | – | Cc1cc2c(cc1C(=O)N=C(N)N)S(=O)(=O)C(C)(C)C2O (stereo not drawn)
33 | 1050 | 70 | – | Cc1cc2c(cc1C(=O)N=C(N)N)S(=O)(=O)CC2O (stereo not drawn)
34 | 14300 | 95 | – | Cc1cc2c(cc1C(=O)N=C(N)N)S(=O)(=O)CCC2
35 | 537 | 28 | – | Cc1cc2c(cc1C(=O)N=C(N)N)S(=O)(=O)CCCO2
36 | 1100 | 38 | – | Cc1cc2c(cc1C(=O)N=C(N)N)S(=O)(=O)C(C)(C)CC2C (stereo not drawn)
37 | 274 | 19 | – | Cc1cc2c(cc1C(=O)N=C(N)N)S(=O)(=O)CCCC2
38 | 208 | 96 | – | COC1CS(=O)(=O)c2cc(C(=O)N=C(N)N)c(C)cc21 (stereo not drawn)
